{"source": "PubChem BioAssay AID463111", "about": "(Johns Hopkins Ion Channel Center, 2010)", "note": "Screen size: about 310,000 compounds; about 2,800 (0.9%) were called active. The sample holds actives, similar compounds and a random draw of the others, so the mix is not that of the screen.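 How the source made its calls: active means B-score of the integrated calcium signal more than 4 SD below the library mean, with starting fluorescence not abnormally high; inactive means the rest.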"}
{"experiment": "RGS4 potentiators or activators, primary screen, cell-based, HEK293 M3R inducible RGS4, calcium flux (AID 463111);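 on B-score: negative B-score means reduced calcium response which marks RGS4 activation or potentiation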", "conditions": "HEK293 M3R/inducible RGS4, carbachol calcium flux Fluo4, at 10 µM; stronger effect = lower value", "outline": "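Test system: HEK293 cells with stable M3R and inducible RGS4; also added: carbachol at ECmax as muscarinic agonist stimulus; schedule: dye loading 30 min 37 °C, buffer rest 30 min RT; technique: kinetic calcium fluorescence imaging with Fluo4-AM dye, 2 µM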"}
{"smiles": "Cc1ccc(C)c(NC2=NCC(=O)N2c2ccc3c(c2)OCCO3)c1", "B-score": "inactive"}
{"smiles": "CCC(c1nnnn1C1CCCC1)N1CCN(C(=O)c2ccco2)CC1", "note": "(stereo unspecified)", "B-score": "inactive"}
{"smiles": "Cc1cnc(C(=O)N2CCCC(N3CCN(c4ccccc4F)CC3)C2)cn1", "note": "(stereo unspecified)", "B-score": "inactive"}
{"smiles": "CN(C)CCCN1C(=O)CSC1c1ccc([N+](=O)[O-])cc1", "note": "(stereo unspecified)", "B-score": "inactive"}
{"smiles": "Cc1nnc(SCC(=O)NNC(=O)c2ccc(Cl)cc2)n1CC1CCCO1", "note": "(stereo unspecified)", "B-score": "inactive"}
{"smiles": "COc1ccc(N2CCN(S(=O)(=O)c3ccc4c(c3)N(C(C)=O)CCO4)CC2)cc1", "B-score": "inactive"}
{"smiles": "Fc1ccc(Cn2nnnc2C(c2cccs2)N2CCCCCC2)cc1", "note": "(stereo unspecified)", "B-score": "inactive"}
{"smiles": "CNC(=O)COC(=O)c1cc(-c2ccc(OC)cc2)nc2ccccc12", "B-score": "inactive"}
{"smiles": "COc1ccc(-c2cc(C(=O)Nc3ccccc3O)c3ccccc3n2)cc1", "B-score": "inactive"}
{"smiles": "CCOC(=O)c1c(NC(=S)Nc2ccccc2)sc2c1CCN(C)C2", "B-score": "inactive"}
{"smiles": "c1ccc(-c2cc3c(NCC4COc5ccccc5O4)ncnc3s2)cc1", "note": "(stereo unspecified)", "B-score": "inactive"}
{"smiles": "C=CCn1c(=N)n(CC(O)COc2ccc(OC)cc2)c2ccccc21", "note": "(stereo unspecified)", "B-score": "inactive"}
{"smiles": "O=[N+]([O-])c1ccccc1OCCCCN1CCCCC1", "B-score": "inactive"}
{"smiles": "CCc1ccc(N2CC(O)=C(c3nc4ccccc4c(=O)[nH]3)C2=N)cc1", "B-score": "inactive"}
{"smiles": "CC(C)c1ccc(OCC(O)Cn2cnc3ccccc32)cc1", "note": "(stereo unspecified)", "B-score": "inactive"}
{"smiles": "Cc1ccc(NC(=O)COc2coc(CN3CCc4ccccc4C3)cc2=O)cc1Cl", "B-score": "inactive"}
{"smiles": "CC(=O)Nc1cccc(Nc2nc(-c3cccs3)nc3ccccc23)c1", "B-score": "inactive"}
{"smiles": "COc1ccc2[nH]cc(/C=C(/C#N)S(=O)(=O)c3ccccc3)c2c1", "B-score": "inactive"}
{"smiles": "Cc1[nH]n(-c2cccc(Cl)c2)c(=O)c1/C=N/n1c(C)nc2ccccc2c1=O", "B-score": "inactive"}
{"smiles": "Cn1nnnc1SCC(=O)Nc1nc2ccccc2s1", "B-score": "-7.23 (active)"}
{"smiles": "COC(=O)c1ccccc1Sc1c(/C=N/OCc2ccc(Cl)cc2)c(C(F)(F)F)nn1C", "B-score": "-7.48 (active)"}
{"smiles": "CN(C)C(CNC(=O)c1ccc(S(=O)(=O)NCc2ccco2)cc1)c1ccccc1", "note": "(stereo unspecified)", "B-score": "inactive"}
{"smiles": "CCn1ncc(CNC(=O)C2(C)CC2(Br)Br)c1C", "note": "(stereo unspecified)", "B-score": "inactive"}
{"smiles": "Cc1cc2oc3ccc(NCCC4CCCN4C)cc3c(=O)c2cc1C", "note": "(stereo unspecified)", "B-score": "-9.61 (active)"}
{"smiles": "O=C(O)c1cccc2c1C(=O)N(C1CCCC1)C2", "B-score": "inactive"}
{"smiles": "CC1(C)CC(=O)C=C(N2CCOCC2)C1", "B-score": "inactive"}
{"smiles": "CCOC(=O)c1c(NC(=S)NC)sc2c1CCCC2", "B-score": "inactive"}
{"smiles": "CC(C)N(Cc1ccccc1)C(=O)COC(=O)c1ccccc1SCC(=O)N1CCCC1", "B-score": "-8.67 (active)"}
{"smiles": "CC1Cc2ccccc2N1CC(=O)Nc1ccc2c(c1)OC(F)(F)O2", "note": "(stereo unspecified)", "B-score": "inactive"}
{"smiles": "COc1ccc(C(=O)N(C)CC(O)c2ccccc2)cc1OC1CCN(C(C)=O)CC1", "note": "(stereo unspecified)", "B-score": "inactive"}
{"smiles": "COc1ccc(/C=C/C(=O)c2ccc(NS(=O)(=O)c3ccc(C)cc3)cc2)cc1O", "B-score": "inactive"}
{"smiles": "CCOc1ccc(N2C(=O)Nc3ccccc3C2(O)C(=O)NCc2ccco2)cc1", "note": "(stereo unspecified)", "B-score": "inactive"}
{"smiles": "O=C1c2ccccc2C(=O)c2c1cccc2N1CCN(C/C=C/c2ccccc2)CC1", "B-score": "inactive"}
{"smiles": "C=CCNC(=O)c1ccccc1SCc1c(C)noc1C", "B-score": "inactive"}
{"smiles": "CC(=O)c1ccc(OCC(O)CN2CCN(S(=O)(=O)c3cccc(Br)c3)CC2)cc1", "note": "(stereo unspecified)", "B-score": "inactive"}
{"smiles": "COc1ccc(C2c3ccc(O)cc3Oc3ncn(CCCO)c(=N)c32)cc1OC", "note": "(stereo unspecified)", "B-score": "inactive"}
{"smiles": "O=C(O)c1ccc(Cn2c(=S)[nH]c3cc(Cl)ccc3c2=O)cc1", "B-score": "inactive"}
{"smiles": "Cc1ccc(OCCCn2c(=O)oc3ccccc32)cc1", "B-score": "inactive"}
{"smiles": "CN(Cc1ccccc1F)C(=O)C(Cc1ccccc1)NC(=O)c1ccccc1", "note": "(stereo unspecified)", "B-score": "-7.13 (active)"}
{"smiles": "Cc1ccc(S(=O)(=O)NCc2csc(C)n2)c(C)c1", "B-score": "inactive"}
{"smiles": "CN(C)S(=O)(=O)c1cccc(-c2nn(-c3ccccc3)cc2/C=C2\\SC(=S)N(CC(=O)O)C2=O)c1", "B-score": "inactive"}
{"smiles": "CC(NS(=O)(=O)c1ccc(OCC(=O)N2CCCC2)cc1)c1ccccc1", "note": "(stereo unspecified)", "B-score": "inactive"}
{"smiles": "O=C(CN1CCCCCC1)N1c2ccccc2Sc2ccc(C(F)(F)F)cc21", "B-score": "-7.9 (active)"}
{"smiles": "C=CCNC(=O)COC(=O)CNC(=O)c1cc(Cl)cc([N+](=O)[O-])c1", "B-score": "inactive"}
{"smiles": "Cc1cc(NC(=O)CCN2CCN(Cc3ccccc3)CC2)ccc1Br", "B-score": "inactive"}
{"smiles": "Cc1cccc(-c2nc3ccc(C(=O)NCCN4CCN(C)CC4)cc3nc2-c2cccc(C)c2)c1", "B-score": "-8.03 (active)"}
{"smiles": "Cc1ccccc1C(OCCN(C)C)C1CCCCC1", "note": "(stereo unspecified)", "B-score": "-8.62 (active)"}
{"smiles": "O=C(NNC(=S)NCc1ccco1)C(c1ccccc1)c1ccccc1", "B-score": "inactive"}
{"smiles": "COc1ccccc1-c1cc(C(=O)N2CCCCC2)no1", "B-score": "inactive"}
{"smiles": "Cc1ccc(N(Cc2ccccc2O)C(=O)c2ccccc2F)cc1", "B-score": "inactive"}
{"smiles": "CCCCCN(C(=O)NC(=O)Nc1ccccc1OC)S(C)(=O)=O", "B-score": "inactive"}
{"smiles": "CC1(c2ccc3ccccc3c2)NC(=O)N(CC(N)=O)C1=O", "note": "(stereo unspecified)", "B-score": "inactive"}
{"smiles": "Cc1ccc(C)c(NC(=O)NNC(=O)c2ccc3ccccc3c2O)c1", "B-score": "inactive"}
{"smiles": "CC(C)Cn1c(CCC(=O)O)ccc1-c1cccs1", "B-score": "-7.21 (active)"}
{"smiles": "O=C(Cc1ccc(F)cc1)N1CCN=C1SCc1cccc([N+](=O)[O-])c1", "B-score": "inactive"}
{"smiles": "CCCCCCC(O)(CCN1CCCCC1)c1ccccc1", "note": "(stereo unspecified)", "B-score": "inactive"}
{"smiles": "O=C(NCc1ccccc1)C1CCCN(c2nc3ccsc3c(=O)s2)C1", "note": "(stereo unspecified)", "B-score": "inactive"}
{"smiles": "CCCCCCCCCCCCN1C(=O)CSC1c1cccnc1", "note": "(stereo unspecified)", "B-score": "-10 (active)"}
{"smiles": "CCOc1cccc(NC(=O)Cn2nc(-c3ccc4c(c3)OCCO4)ccc2=O)c1", "B-score": "inactive"}
{"smiles": "Cc1ccc(OCCOc2cccc(/C=N/NC(N)=O)c2)cc1", "B-score": "inactive"}
{"smiles": "O=C(Nc1cccc(Cl)c1)c1cc([N+](=O)[O-])ccc1N1CCN(CCO)CC1", "B-score": "inactive"}
{"smiles": "COc1cc(NC(=S)NCCSc2ccc(C)cc2)cc(OC)c1", "B-score": "inactive"}
{"smiles": "CC(C)=CCCC(C)CN1CCC(n2nccc2NC(=O)c2ccccc2)CC1", "note": "(stereo unspecified)", "B-score": "inactive"}
{"smiles": "C=CCn1c(SCc2ccc(Cl)c(Cl)c2)nnc1C(CO)NC(=O)c1ccc(OC)cc1", "note": "(stereo unspecified)", "B-score": "inactive"}
{"smiles": "N[C@@H](Cc1ccccc1)C(=O)N1CCOCC1", "B-score": "inactive"}
{"smiles": "COc1ccc(-c2nn(-c3ccccc3)cc2/C=C2/SC(=S)N(CCCC(=O)O)C2=O)c(C)c1", "B-score": "inactive"}
{"smiles": "O=C(CN1C(=O)COc2ccccc21)NCCN1CCc2ccccc2C1", "B-score": "inactive"}
{"smiles": "COc1ccccc1N1CCN(c2ncnc3sc(C)c(-c4ccccc4)c23)CC1", "B-score": "inactive"}
{"smiles": "C[N+](C)(C)CCNC(=O)c1cc[n+](Cc2ccccc2)c(/C=N/O)c1", "B-score": "inactive"}
{"smiles": "Cc1ccc(OCC(=O)NC(C)c2ccccc2)cc1C", "note": "(stereo unspecified)", "B-score": "inactive"}
{"smiles": "O=C1/C(=C\\c2ccsc2)NC(=S)N1c1ccccc1", "B-score": "inactive"}
{"smiles": "COc1ccc(NC(=O)CN(C)C(=O)c2cc(-c3ccc(C)o3)nc3ccccc23)cc1", "B-score": "inactive"}
{"smiles": "CCC1C=C(c2ccccc2)C=CN=C1N(CC)CC", "note": "(stereo unspecified)", "B-score": "-10.2 (active)"}
{"smiles": "CCn1nc(C)c(CNC(=O)C2CCC(=O)N(Cc3cccc(F)c3)C2)c1C", "note": "(stereo unspecified)", "B-score": "inactive"}
{"smiles": "CC(CC(=O)N1CCN(S(=O)(=O)c2ccccc2)CC1)n1cncn1", "note": "(stereo unspecified)", "B-score": "inactive"}
{"smiles": "COC(=O)c1ccccc1NC(=O)CN(Cc1ccc(Cl)cc1)S(C)(=O)=O", "B-score": "inactive"}
{"smiles": "COc1ccc(C(=O)/C=C/c2ccc(-c3ccccc3)cc2)cc1CSCC(=O)O", "B-score": "-7.93 (active)"}
{"smiles": "N=c1c2c3c(sc2nc2n1CCCCC2)CCCC3", "B-score": "-8.12 (active)"}
{"smiles": "Cc1nc(N2CCN(c3ccccn3)CC2)c2c(C)c(C(=O)Nc3ccc(F)c(Cl)c3)sc2n1", "B-score": "inactive"}
{"smiles": "CCOc1ccc(NC(=O)CN(C)CC(=O)NC(C)c2ccccc2)cc1OCC", "note": "(stereo unspecified)", "B-score": "inactive"}
{"smiles": "O=C(/C=C/c1ccc([N+](=O)[O-])o1)NNC(=O)c1ccc(F)cc1", "B-score": "inactive"}
{"smiles": "COc1ccc(CN2CC[C@H]3C=CC[C@@H](C(=O)N4CCOCC4)[C@H]3C2=O)cc1OC", "B-score": "inactive"}
{"smiles": "CCS(=O)(=O)Nc1ccc(C2=NN(S(=O)(=O)c3ccc(F)cc3)C(c3ccco3)C2)cc1", "note": "(stereo unspecified)", "B-score": "-7.77 (active)"}
{"smiles": "O=C(CSc1ncccn1)N1CCCC1", "B-score": "inactive"}
{"smiles": "CC(C)NC(=O)C(=O)NCCCOC(C)C", "B-score": "inactive"}
{"smiles": "COC(=O)c1ccc(COc2ccc(/C=C/C(=O)c3ccc(OC)c(CSCC(=O)O)c3)cc2OC)cc1", "B-score": "inactive"}
{"smiles": "CCCOc1ccc(Cn2ccnc2)cc1[N+](=O)[O-]", "B-score": "inactive"}
{"smiles": "COc1ccc(/C=C2/SC(=O)N(CCCCCC(=O)Nc3ccccc3C(=O)O)C2=S)cc1", "B-score": "inactive"}
{"smiles": "CCN1CCN(c2ccc([N+](=O)[O-])cc2C(=O)c2ccc(Cl)cc2)CC1", "B-score": "-7.47 (active)"}
{"smiles": "O=C(Nc1ccc2c(c1)OCO2)C1CC(c2c(F)cccc2Cl)=NO1", "note": "(stereo unspecified)", "B-score": "inactive"}
{"smiles": "COc1cccc(NC(=S)C(C#N)=C2N(C)c3ccccc3N2C)c1", "B-score": "inactive"}
{"smiles": "N=c1c2c3c(sc2ncn1N)CCCCC3", "B-score": "inactive"}
{"smiles": "O=C(N/N=C/c1cccc(OCc2ccccc2)c1)c1ccc(Br)o1", "B-score": "-7.35 (active)"}
{"smiles": "O=C(N/N=C/c1ccsc1)c1cc(O)cc(O)c1", "B-score": "inactive"}
{"smiles": "O=C(CCN1C(=O)C2C3CCC(C3)C2C1=O)Nc1ccc(Cl)cc1Cl", "note": "(stereo unspecified)", "B-score": "inactive"}
{"smiles": "Cc1ccc(-c2nn(-c3ccccc3)cc2C(=O)NCCCN2CCCC2=O)cc1", "B-score": "inactive"}
{"smiles": "CCC(C)Sc1nc2c(c(=O)[nH]c(=O)n2C)n1CC(O)COc1cccc2ccccc12", "note": "(stereo unspecified)", "B-score": "inactive"}
{"smiles": "COc1ccc(CN(C)C(=O)c2cc(-c3ccc(C)cc3C)nc3ccccc23)c(OC)c1OC", "B-score": "-11.6 (active)"}
{"smiles": "CC(NC(=O)c1ccccc1SCC(=O)N1CCCC1)c1ccccc1", "note": "(stereo unspecified)", "B-score": "inactive"}
{"smiles": "Clc1ccc(COn2c(-c3ccc(Cl)cc3Cl)nc3ncccc32)cc1", "B-score": "-8.26 (active)"}
{"smiles": "FC(F)(F)c1cccc(-c2nc(COc3ccc(Cl)cc3Cl)no2)c1", "B-score": "-7.64 (active)"}
